Data set [1] deals with Rattus norvegicus. Put plainly: Induction glutathione-CYP1A1 in rat liver at 15 mg/kg, po qd by EROD assay.
Data set [2] deals with Rattus norvegicus. Put plainly: Toxicity in Sprague-Dawley rat assessed as glutamic-pyruvate level at 10 mg/kg/day, po (RVb = 22.8 +/-13.2 U/L). The note with it: in vivo.
The test system of data set [3] is TK-10. Briefly: Cytotoxicity against human TK10 cells. It is filed as functional, cell-based.
Data set [4] has as its system MCF7. Briefly: Cytotoxicity against human MCF7 cells. It is filed as functional, cell-based.
Data set [5] concerns HT-29. Put plainly: Cytotoxicity against human HT-29 cells. It counts as functional, cell-based.
The test system of data set [6] is Rattus norvegicus. Put plainly: Induction of quinone reductase activity in rat liver at 22.5 mg/kg, po qd. It counts as functional. Put shortly:
(§1)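 Oral dosing for 15 days over 3 weeks, then liver QR read as loss of 600 nm absorbance of DCPIP (80 µM) with 0.2 mM NADH, 5 µM FAD, 25 mM Tris–HCl pH 7.4, 6% BSA, 0.01% Tween 20. Specific activity expressed as % change from basal-diet control, n = 5, means ± SE, Student's t-test.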

In data set [7] the test system is Rattus norvegicus. Put plainly: Toxicity in Sprague-Dawley rat assessed as change in body weight at 250 mg/kg, po. It is filed as organism-based. On the set-up: dose 250 mg/kg, route oral. The note with it: in vivo. Put shortly: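 Healthy female Sprague–Dawley rats (about 200 g, 5–7 per group) given a single oral dose by intragastric syringe, suspended in saline/Tween 80 (4:1); vehicle-treated controls included. Daily weighing and observation for 3 days, then sacrifice with clinical biochemistry, haematology and organ histology.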

Data set [8] relates to Rattus norvegicus. Put plainly: Induction glutathione-S-transferase activity in rat liver at 15 mg/kg, po qd.
For data set [9], the system named is Rattus norvegicus. Briefly: Toxicity in Sprague-Dawley rat assessed as leucocyte level at 10 mg/kg/day, po. The note with it: in vivo.
Data set [10] deals with Rattus norvegicus. Put plainly: Toxicity in Sprague-Dawley rat assessed as glutamic-oxalate transaminase level at 10 mg/kg/day, po (RVb = 71.4 +/- 7.8 U/L). The conditions noted are these: in vivo.
The test system of data set [11] is Rattus norvegicus. Put plainly: Toxicity in Sprague-Dawley rat assessed as haemoglobin level at 10 mg/kg/day, po (RVb = 15.1 +/- 4.1 g/L). The conditions noted are these: in vivo.
The test system of data set [12] is Rattus norvegicus. Put plainly: Induction of quinone reductase activity in rat liver at 15 mg/kg, po qd. It is filed as functional. Put shortly: as §1
The subject of data set [13] is Rattus norvegicus. Briefly: Toxicity in Sprague-Dawley rat assessed as change in body weight at 10 mg/kg/day, po. The note with it: in vivo.
Data set [14] is described as follows: Mutagenic activity in Salmonella typhimurium TA98 assessed as […] increase in number of revertants at 3 ug/plate after 48 hrs by Ames test. The conditions noted are these: salmonella enterica subsp. enterica serovar typhimurium. It counts as toxicity. Put shortly:
(§2)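 TA98 pre-incubation Ames test without listed S9: 50 µL test solution, 500 µL 0.1 M phosphate pH 7.4 and 100 µL bacteria (2 × 10^9/mL), 60 min. Top agar with trace histidine/biotin, then 48 h at 37 °C and revertant count. Doses fall by thirds from the minimum toxic dose; DMSO and 4-NPD (20 µg/plate) controls; two independent experiments, means ± SD.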
On the technique in general: In the Ames test, an excess of revertant colonies over the control signals mutagenicity.

Data set [15] is described as follows: Mutagenic activity in Salmonella typhimurium TA98 assessed as […] increase in number of revertants at 225 ug/plate after 48 hrs by Ames test. It is filed as toxicity. The note with it: salmonella enterica subsp. enterica serovar typhimurium. A digest of the protocol:
as §2

The target in data set [16] is T1, Quinone oxidoreductase (Homo sapiens) (UniProt Q08257).
T1 sequence (whole entry): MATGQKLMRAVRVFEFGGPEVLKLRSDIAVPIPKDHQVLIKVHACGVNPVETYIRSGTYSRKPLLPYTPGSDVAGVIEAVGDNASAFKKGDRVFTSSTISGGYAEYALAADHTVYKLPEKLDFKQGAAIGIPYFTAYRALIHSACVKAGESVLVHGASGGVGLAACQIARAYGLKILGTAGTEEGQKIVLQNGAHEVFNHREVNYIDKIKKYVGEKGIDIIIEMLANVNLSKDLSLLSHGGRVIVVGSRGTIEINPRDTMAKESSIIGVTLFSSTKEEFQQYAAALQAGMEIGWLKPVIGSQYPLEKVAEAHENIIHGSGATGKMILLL
Put plainly: Induction of quinone reductase activity in human MCF7 cells. It counts as cell-based. Put shortly:
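QR induction in MCF-7 tumour cells at 40 µM, a level chosen from a flavone dose–response; result given as ratio of QR specific activity, treated/control.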

Data set [17] in a line: Mutagenic activity in Salmonella typhimurium TA98 assessed as […] increase in number of revertants at 75 ug/plate after 48 hrs by Ames test. It is filed as toxicity. The note with it: salmonella enterica subsp. enterica serovar typhimurium. Put shortly: as §2
The nature of data set [18]: Mutagenic activity in Salmonella typhimurium TA98 assessed as […] increase in number of revertants at 25 ug/plate after 48 hrs by Ames test. It counts as toxicity. The conditions noted are these: salmonella enterica subsp. enterica serovar typhimurium. Put shortly:
as §2

Data set [19] can be described thus: Mutagenic activity in Salmonella typhimurium TA98 assessed as […] increase in number of revertants at 8 ug/plate after 48 hrs by Ames test. It counts as toxicity. The note with it: salmonella enterica subsp. enterica serovar typhimurium. A digest of the protocol:
as §2

For data set [20], the system named is Rattus norvegicus. Put plainly: Induction glutathione-S-transferase activity in rat liver at 15 mg/kg, po qd. It counts as functional. A digest of the protocol: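 Hepatic GST after oral dosing for 15 days over 3 weeks. Substrates 1 mM CDNB and 1 mM reduced glutathione in 100 mM phosphate buffer pH 6.5; CDNB–GSH conjugate followed at 340 nm. Specific activity given as % change from basal-diet control, n = 5, means ± SE, Student's t-test.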

The test system of data set [21] is Rattus norvegicus. Briefly: Induction glutathione-CYP1A1 in rat liver at 15 mg/kg, po qd by EROD assay. It is filed as functional. Put shortly:
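Rat liver CYP1A1 read as EROD activity: fluorescence increase from resorufin released from 7-ethoxyresorufin, in 100 mM phosphate buffer pH 7.6 with 250 µM NADPH. Oral dosing for 15 days over 3 weeks; change in specific activity expressed as % of basal-diet control, n = 5, means ± SE, Student's t-test.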

The mark [22] stands for this setting: dose 15.0 mg/kg, in the assay text read “at 15.0 mg/kg” for “at 22.5 mg/kg”.

Calls of active or inactive are those of the source. The rule behind the calls is not given here.

As to `COc1ccc(/C=C/C(=O)c2ccccc2O)cc1`, the Activity in data set [1] was -40%; in [2], 13.2 U/L; in data set [6] (setting [22]) it was 60%; in [7], “Non-toxic”; in data set [8], -10%; in data set [9], 7300 µL⁻¹. In addition, the Activity was 52.2 U/L in [10] and 12.3 g/L in data set [11]. Besides, the outcome in data set [3] and in [4] was Active. For the same molecule, the outcome in [5] was inactive.

On to `O=c1cc(-c2ccc(Br)cc2)oc2ccccc12`, for which the Activity in data set [12] is listed as 30%; in [13] it was “Non-toxic”. The outcome in data set [3], in [4] and in data set [5] was inactive.

Take `O=C(/C=C/c1ccc(Cl)cc1)c1ccccc1O`: the Activity in data set [1] is -10%; in [6] (setting [22]), 20%; in [8], -20%. In addition, the result in data set [3] and in data set [5] was Active. Also, in data set [4], the result was inactive.

As for `O=c1cc(-c2ccccc2Br)oc2ccccc12`, the Activity result in data set [13] is “Non-toxic”; in [2], 45.4 U/L; in data set [9], 4500 µL⁻¹; in data set [10], 52.9 U/L; in data set [11], 9.6 g/L. Also, the outcome in data set [3] and in [5] was inactive. Besides, in data set [4], the result was Active.

As to `O=C(/C=C/c1ccccn1)c1ccccc1O`, the Activity in [14] came to 13; in data set [15], 18; in [1], 10%; in data set [6] (setting [22]), 13%; in [17], 17; in data set [18] it was 16. For the same molecule, the Activity in [8] is 20%; in data set [19], 17. Further, the outcome in data set [16], in [3], in data set [4] and in data set [5] was Active.

As for `Nc1ccc(/C=C/C(=O)c2ccccc2O)cc1`, the result in [3], in data set [4] and in [5] was inactive. Further, the Activity in data set [6] (setting [22]) was determined as 0%.

Turning to `COc1ccc(/C=C/C(=O)c2ccccc2O)cc1OC`, the Activity result was “Non-toxic” in data set [13]; 15 U/L in data set [2]; -20% in [6] (setting [22]); 9600 µL⁻¹ in [9]; 62.1 U/L in [10]; 9.3 g/L in [11]. Moreover, the outcome in data set [3] and in [4] was Active. Besides, in data set [5], the result was inactive.

In the case of `COc1ccc(/C=C/C(=O)c2ccccc2)cc1` [4-METHOXY CHALCONE], the Activity was 10% in data set [12], -10% in data set [20] and -30% in data set [21]. In addition, the result in data set [3] and in [5] was Active. Also, the result in data set [4] was inactive.

As to `CSc1ccc(/C=C/C(=O)c2ccccc2)cc1`, the Activity was 20% in data set [12], 30% in data set [20] and 750% in [21]. In [3], the outcome was Active. Further, the outcome in data set [4] and in [5] was inactive.

`CN(C)c1ccc(/C=C/C(=O)c2ccccc2O)cc1`: the Activity result in data set [13] was “Non-toxic”; in data set [9] it was 5500 µL⁻¹; in data set [11], 11.5 g/L. In addition, the result in data set [3], in data set [4] and in data set [5] was inactive.

Consider `O=c1cc(-c2ccccc2)oc2ccccc12` [FLAVONE], for which the Activity in data set [12] was -30%. The result in data set [3], in data set [4] and in [5] was inactive.

Consider `COc1ccc(C2CC(=O)c3ccccc3O2)cc1` (stereo not given), for which the Activity entry in data set [13] is “Non-toxic”; in data set [9], 8600 µL⁻¹; in [11], 11.3 g/L. Further, the outcome in data set [3] and in data set [4] was Active. For the same molecule, in data set [5], the outcome was inactive.

Turning to `O=C(/C=C/c1ccc2c(c1)OCO2)c1ccccc1O`, the Activity was -50% in data set [1], 30% in data set [6] (setting [22]) and -20% in [8]. In addition, the outcome in [3], in data set [4] and in data set [5] was inactive.

With `O=C(/C=C/c1ccc(Cl)cc1)c1ccccc1` [4-CHLORO CHALCONE], the values for the Activity in data set [12], in [20] and in data set [21] were 10%, -20% and 40%, respectively. In addition, the outcome in data set [3] and in [5] was Active. For the same molecule, the result in data set [4] was inactive.

As to `O=C1CC(c2ccccc2Br)Oc2ccccc21` (stereo not given), the Activity in data set [12] stood at 10%; in data set [20], 10%; in data set [21], 30%. In addition, the outcome in data set [3] and in data set [5] was inactive. Also, the result in data set [4] was Active.

On to `O=C(/C=C/c1cccs1)c1ccccc1O`, for which the Activity in [12] is listed as 10%; in [14] it was 15; in [15] it was 14; in data set [20], 10%; in data set [21], 20%; in [17], 13. Besides, the figures for the Activity in data set [18] and in data set [19] were 19 and 16, respectively.

As for `O=C(/C=C/c1ccccc1)c1ccccc1O` [2'-HYDROXYCHALCONE], the Activity in data set [12] was 10%; in [14] it was 13; in [15], 14; in [20], 30%; in [21] it was -60%; in [6] (dose 22.5 mg/kg) it was 10%. The Activity was 20 in [17]; “Non-toxic” in data set [7]; 17 in [18]; 16 in data set [19]; 5200 µL⁻¹ in data set [9]; 11.3 g/L in [11]. Further, the result in data set [16], in [3], in data set [4] and in [5] was Active.

The record behind these values is ChEMBL document CHEMBL1250420, “Identification of chalcones as in vivo liver monofunctional phase II enzymes inducers” (Bioorg Med Chem, 2010).
